Results: ChEMBL document CHEMBL1124439, “Computer-assisted design and synthesis of novel aldose reductase inhibitors” (J Med Chem, 1989)
pIC50: −log10 of the molar value. Calls of active or inactive are those of the source. No cut-off for these calls is given here.

Columns and labels:
[1] = molecular target: T1, Aldo-keto reductase family 1 member B1 (Rattus norvegicus, UniProt P07943); test: Inhibition of aldose reductase (or polyol accumulation) in isolated rat sciatic nerve by compound at 10e-5 M concentration; assay type: tissue-based
Procedure, shortened: (§1)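 Isolated rat sciatic nerve incubated in vitro with compound, with polyol accumulation as read-out. Percent inhibition of polyol accumulation recorded at 1 × 10⁻⁵ M.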

[2] = molecular target: T1, Aldo-keto reductase family 1 member B1; test: Inhibition of aldose reductase (or polyol accumulation) in isolated rat sciatic nerve by compound at 10E-5 M concentration; IA means Not Active; assay type: tissue-based; procedure, shortened: as §1
[3] = molecular target: Aldo-keto reductase family 1 member B1 (Bos taurus, UniProt P16116); test: In vitro inhibition of bovine lens aldose reductase
Rattus norvegicus [4] = test: Inhibition of galactitol accumulation in lens of rats, by 159 mg/kg of compound; NS means Not Significant; assay type: functional, organism-based; design: dose 159 mg/kg; settings: Lens of camera-type eye
Procedure, shortened: (§2)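 Rats were fed 20% galactose chow for 4 days with drug, at the dose given in mg/kg. Galactitol was measured in lens and sciatic nerve, and percent inhibition was calculated against galactosemic control rats.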

Rattus norvegicus [5] = test: Inhibition of galactitol accumulation in sciatic nerve of rats, by 159 mg/kg of compound; NS means Not Significant.; assay type: functional, organism-based; design: dose 159 mg/kg; procedure, shortened: as §2
[6] = molecular target: T1, Aldo-keto reductase family 1 member B1; test: Inhibition of aldose reductase (or polyol accumulation) in isolated rat sciatic nerve by compound at (10E-5) M concentration; assay type: tissue-based; procedure, shortened: as §1
Rattus norvegicus [7] = test: Inhibition of galactitol accumulation in lens of rats, by 76 mg/kg of compound; NS=Not significant; assay type: functional, organism-based; design: dose 76 mg/kg; settings: Lens of camera-type eye; procedure, shortened: as §2

pIC50 [1] | IC50 [2] | pIC50 [3] | pIC50 [6] | SMILES | inhibition (Rattus norvegicus [4]) | inhibition (Rattus norvegicus [5]) | inhibition (Rattus norvegicus [7])
6.27 |  |  |  | COc1ccc2c(C(=S)N(C)CC(=O)O)cccc2c1C(F)(F)F [TOLRESTAT] |  |  | 
 | Not Active | 6.14 |  | CN(CC(=O)O)C(=S)c1cccc2ccccc12 | inactive | inactive | 
 |  | 6.62 | 5.60 | CC1=C(CC(=O)O)c2cccc3cccc(c23)C1=O |  |  | inactive
